Here are results for 23 compounds from ChEMBL document CHEMBL1134952, “Dual NK(1) antagonists--serotonin reuptake inhibitors as potential antidepressants. Part 2: SAR and activity of benzyloxyphenethyl piperazine derivatives” (Bioorg Med Chem Lett, 2002).

pIC50: −log10 of the molar value. Active and inactive are the calls of the source. The rule behind the calls is not given here.

A word on the pIC50: it is −log10 of the IC50, conventionally taken in molar units. Read a low pIC50 as a high IC50.

For assay [1], the target named is Sodium-dependent serotonin transporter (Rattus norvegicus, UniProt P31652). Briefly: Binding affinity against Serotonin transporter in rat cerebral cortex using [3H]paroxetine binding assay. Type of assay: tissue-based. The procedure, abridged:
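Rat cerebral cortex membranes, […] protein, incubated 120 min at 25 °C in 50 mM Tris–HCl pH 7.4 with 2 mM MgCl2 and 0.05 nM radioligand. Nonspecific binding taken as the residual binding with excess imipramine present.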

The target in assay [2] is T1, Substance-P receptor (Homo sapiens, UniProt P25103). Nature of the assay: Binding affinity against human Tachykinin receptor 1 expressed in CHO cells using [3H]-substance P as the radioligand. It is filed as cell-based.
For assay [3], the system named is Gerbillinae. Briefly: Dose required to decrease by 45% the duration of the foot-tapping, indicating efficacious central blockade of NK1 receptors. It is filed as functional.
Assay [4] concerns Cavia porcellus. Nature of the assay: Oral dose required attenuate by 50% the duration of vocalizations in the isolation-induced guinea pig pup by vocalization test. It is filed as functional.
In assay [5] the test system is Cavia porcellus. Briefly: Oral dose required attenuate by 99% the duration of vocalizations in the isolation-induced guinea pig pup by vocalization test. It is filed as functional.
In assay [6] the test system is Rattus norvegicus. Briefly: Intraperitoneal dose required to increase extracellular 5-HT levels to 250% in the frontal cortex of freely moving rats by using intracerebral microdialysis. Type of assay: functional.
Assay [7] concerns the target T1, Substance-P receptor. Briefly: Binding affinity against human Tachykinin receptor 1 expressed in CHO cells using [3H]-substance P as the radioligand; less than 50% inhibition at 10e-5 M. It is filed as cell-based.

T1 sequence (P25103 whole entry): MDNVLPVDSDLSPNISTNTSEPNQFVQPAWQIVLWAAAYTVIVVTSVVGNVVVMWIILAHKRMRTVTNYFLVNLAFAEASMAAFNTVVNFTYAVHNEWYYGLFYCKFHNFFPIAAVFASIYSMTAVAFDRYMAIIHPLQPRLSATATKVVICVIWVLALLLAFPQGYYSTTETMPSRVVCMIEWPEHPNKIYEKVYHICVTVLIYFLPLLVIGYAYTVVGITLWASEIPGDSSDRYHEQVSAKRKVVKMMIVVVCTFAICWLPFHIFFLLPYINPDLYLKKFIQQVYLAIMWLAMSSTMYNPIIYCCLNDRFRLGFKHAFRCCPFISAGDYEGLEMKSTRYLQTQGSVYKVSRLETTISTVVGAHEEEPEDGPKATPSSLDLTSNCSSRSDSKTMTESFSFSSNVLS
Chain of Sodium-dependent serotonin transporter (P31652 whole entry): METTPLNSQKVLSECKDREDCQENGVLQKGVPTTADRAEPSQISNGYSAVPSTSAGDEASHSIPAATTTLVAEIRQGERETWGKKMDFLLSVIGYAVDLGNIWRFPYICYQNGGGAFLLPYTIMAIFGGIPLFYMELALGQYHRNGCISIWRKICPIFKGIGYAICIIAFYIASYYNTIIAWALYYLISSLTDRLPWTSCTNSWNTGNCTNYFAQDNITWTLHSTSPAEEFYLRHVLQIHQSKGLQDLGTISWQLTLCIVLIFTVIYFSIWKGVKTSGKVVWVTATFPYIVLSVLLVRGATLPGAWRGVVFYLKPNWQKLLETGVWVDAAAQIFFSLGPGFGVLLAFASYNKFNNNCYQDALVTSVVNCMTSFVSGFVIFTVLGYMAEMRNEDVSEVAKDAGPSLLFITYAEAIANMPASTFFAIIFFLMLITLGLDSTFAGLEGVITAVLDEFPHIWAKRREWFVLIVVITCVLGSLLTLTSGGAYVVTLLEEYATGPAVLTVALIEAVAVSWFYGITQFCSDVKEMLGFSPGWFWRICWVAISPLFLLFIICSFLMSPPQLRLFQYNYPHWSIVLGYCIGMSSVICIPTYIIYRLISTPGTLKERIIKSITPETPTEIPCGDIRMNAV

In the case of `FC(F)(F)c1cc(COCC(c2ccccc2Cl)N2CCNCC2)cc(C(F)(F)F)c1` (configuration not stated), the pIC50 in assay [1] was 6.70; in assay [2], 8.80.
On the same counts, the results for `COc1ccccc1C(COCc1cc(C(F)(F)F)cc(C(F)(F)F)c1)N1CCNCC1` (configuration not stated) are 6.60 and 8.20.
For `Brc1cc(Br)cc(COC[C@H](c2ccccc2)N2CCNCC2)c1`, the Dose in assay [3] turned out to be 3.2e-05 M/kg; in assay [4] it was 1e-05 M/kg; in assay [5] it was 3.5e-05 M/kg; in assay [6], 3.2e-05 M/kg. In addition, the pIC50 in assay [1] is 8.00; in assay [2] it was 8.50.
`Brc1cc(Br)cc(COC[C@@H](c2ccccc2)N2CCNCC2)c1`: the pIC50 in assay [1] is 7.50; in assay [2] it was 7.90.
For `Fc1ccccc1C(COCc1cc(C(F)(F)F)cc(C(F)(F)F)c1)N1CCNCC1` (configuration not stated), the values for the pIC50 in assay [1] and in assay [2] were 6.70 and 8.30, respectively.
On the same counts, the results for `FC(F)(F)c1cc(COCC(c2ccccc2)N2CCNCC2)cc(C(F)(F)F)c1` (configuration not stated) are 6.60 and 8.30.
On the same counts, the results for `CC(C)c1cccc(C(COCc2cc(C(F)(F)F)cc(C(F)(F)F)c2)N2CCNCC2)c1` (configuration not stated) are 6.50 and 7.40.
`Brc1cc(I)cc(COCC(c2ccccc2)N2CCNCC2)c1` (configuration not stated): the pIC50 in assay [1] is 7.60; in assay [2], 8.90.
`Cc1cc(C)cc(COCC(c2ccccc2)N2CCNCC2)c1` (configuration not stated) gave a pIC50 in assay [2] of 7.60.
Turning to `Fc1cc(COCC(c2ccccc2)N2CCNCC2)cc(C(F)(F)F)c1` (configuration not stated), the pIC50 in assay [1] was 7.80; in assay [2] it was 7.90.
The matching figures for `COc1ccc(C(COCc2cc(C(F)(F)F)cc(C(F)(F)F)c2)N2CCNCC2)cc1` (configuration not stated): 7.00 and 7.30.
In the case of `Fc1cccc(C(COCc2cc(C(F)(F)F)cc(C(F)(F)F)c2)N2CCNCC2)c1F` (configuration not stated), the pIC50 is 6.50 in assay [1] and 8.50 in assay [2].
Turning to `Clc1cccc(COCC(c2ccccc2)N2CCNCC2)c1` (configuration not stated), the pIC50 in assay [1] was 8.10; in assay [2] it was 6.40.
For the compound `Clc1cc(Cl)cc(COC[C@H](c2ccccc2)N2CCNCC2)c1`, the pIC50 in assay [1] was 8.60; in assay [2], 8.50.
On to `COc1c(Br)cc(Br)cc1COCC(c1ccccc1)N1CCNCC1` (configuration not stated), for which the pIC50 in assay [1] is 8.20; in assay [2], 8.10.
On the same counts, the results for `Clc1cc(Cl)cc(COC[C@@H](c2ccccc2)N2CCNCC2)c1` are 7.90 and 7.60.
The matching figures for `Fc1cc(F)cc(COCC(c2ccccc2)N2CCNCC2)c1` (configuration not stated): 9.10 and 6.70.
On the same counts, the results for `COc1cccc(C(COCc2cc(C(F)(F)F)cc(C(F)(F)F)c2)N2CCNCC2)c1` (configuration not stated) are 6.70 and 9.00.
`FC(F)(F)c1cc(COCC(c2ccc(Cl)c(Cl)c2)N2CCNCC2)cc(C(F)(F)F)c1` (configuration not stated): the pIC50 in assay [1] is 6.70; in assay [2], 8.30.
As for `FC(F)(F)c1cc(COCC(c2cccc(Cl)c2)N2CCNCC2)cc(C(F)(F)F)c1` (configuration not stated), the pIC50 in assay [1] was 6.60; in assay [2], 8.80.
On the same counts, the results for `Fc1ccc(C(COCc2cc(C(F)(F)F)cc(C(F)(F)F)c2)N2CCNCC2)cc1` (configuration not stated) are 6.80 and 7.00.
Consider `CNCCC(Oc1ccc(C(F)(F)F)cc1)c1ccccc1` (configuration not stated), for which the “Log IC50” value in assay [7] is “inactive”.
`CC(C)(C)c1cc(COCC(c2ccccc2)N2CCNCC2)cc(C(C)(C)C)c1` (configuration not stated): in assay [1], the pIC50 is 6.00.
